What was measured:
[1] = molecular target: Metabotropic glutamate receptor 5 (Rattus norvegicus) (UniProt P31424); assay: Positive allosteric modulator activity at rat mGlu5 receptor expressed in HEK293 cells assessed as potentiation of glutamate-induced calcium mobilization at 30 uM by fluorescence assay relative to glutamate; format: functional, cell-based
Outline: (§1)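 HEK293 cells stably expressing rat mGlu5, 15000 cells/well, grown overnight, loaded with 1 µM Fluo-4AM for 50 min at 37 °C in HBSS/20 mM HEPES/2.5 mM probenecid pH 7.4. Compound added, then an EC20 of glutamate 140 s later and an EC80 90–120 s after that. Fluorescence over basal normalized to maximal glutamate response (100 µM glutamate); compound at up to 30 µM; ≥3 independent determinations.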

[2] = molecular target: T1, Metabotropic glutamate receptor 5 (Rattus norvegicus, UniProt P31424); assay: Positive allosteric modulator activity at rat mGlu5 receptor expressed in HEK293 cells assessed as potentiation of glutamate-induced calcium mobilization by fluorescence assay; format: functional, cell-based; outline: as §1
T1 sequence (P31424 whole entry): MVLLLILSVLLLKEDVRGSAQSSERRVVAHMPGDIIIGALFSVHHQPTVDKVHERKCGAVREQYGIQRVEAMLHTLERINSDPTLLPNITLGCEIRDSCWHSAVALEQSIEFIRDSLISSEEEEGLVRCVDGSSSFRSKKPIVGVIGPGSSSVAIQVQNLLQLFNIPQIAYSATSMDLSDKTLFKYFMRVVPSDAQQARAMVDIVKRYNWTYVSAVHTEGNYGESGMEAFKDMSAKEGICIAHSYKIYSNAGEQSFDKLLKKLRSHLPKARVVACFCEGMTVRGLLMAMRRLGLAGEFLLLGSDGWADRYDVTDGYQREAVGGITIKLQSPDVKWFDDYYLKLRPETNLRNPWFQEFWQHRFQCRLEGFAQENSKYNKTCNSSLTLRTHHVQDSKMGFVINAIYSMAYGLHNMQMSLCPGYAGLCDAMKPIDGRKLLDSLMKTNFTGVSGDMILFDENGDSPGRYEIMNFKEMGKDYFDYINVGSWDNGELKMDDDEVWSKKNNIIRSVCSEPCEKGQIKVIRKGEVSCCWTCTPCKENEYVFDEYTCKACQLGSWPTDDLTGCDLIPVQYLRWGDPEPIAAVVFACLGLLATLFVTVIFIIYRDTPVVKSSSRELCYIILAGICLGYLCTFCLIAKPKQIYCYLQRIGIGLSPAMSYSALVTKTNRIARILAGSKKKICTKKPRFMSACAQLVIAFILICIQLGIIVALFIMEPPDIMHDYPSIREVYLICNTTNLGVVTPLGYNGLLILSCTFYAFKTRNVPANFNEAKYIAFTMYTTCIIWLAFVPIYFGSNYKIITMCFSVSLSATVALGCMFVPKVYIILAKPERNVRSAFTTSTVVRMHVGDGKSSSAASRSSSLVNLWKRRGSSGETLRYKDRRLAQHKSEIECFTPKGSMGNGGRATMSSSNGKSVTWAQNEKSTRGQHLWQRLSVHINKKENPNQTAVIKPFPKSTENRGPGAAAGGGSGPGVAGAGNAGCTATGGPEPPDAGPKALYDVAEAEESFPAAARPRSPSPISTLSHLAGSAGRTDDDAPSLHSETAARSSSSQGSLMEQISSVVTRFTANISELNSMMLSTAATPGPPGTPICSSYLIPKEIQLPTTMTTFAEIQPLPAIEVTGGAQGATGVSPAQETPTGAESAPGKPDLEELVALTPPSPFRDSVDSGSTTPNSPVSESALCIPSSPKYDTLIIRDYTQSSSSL

[3] = molecular target: Metabotropic glutamate receptor 3 (Rattus norvegicus) (UniProt P31422); assay: Negative allosteric modulator activity at rat mGlu3 receptor expressed in HEK293 cells assessed as negative cooperativity fold shift of glutamate concentration response curve for GIRK channel-mediated thallium flux at 10 uM treated 140s prior to glutamate challenge by fluorescence analysis; format: cell-based
Chain of Metabotropic glutamate receptor 3 (Rattus norvegicus) (P31422 23-879 limits assumed): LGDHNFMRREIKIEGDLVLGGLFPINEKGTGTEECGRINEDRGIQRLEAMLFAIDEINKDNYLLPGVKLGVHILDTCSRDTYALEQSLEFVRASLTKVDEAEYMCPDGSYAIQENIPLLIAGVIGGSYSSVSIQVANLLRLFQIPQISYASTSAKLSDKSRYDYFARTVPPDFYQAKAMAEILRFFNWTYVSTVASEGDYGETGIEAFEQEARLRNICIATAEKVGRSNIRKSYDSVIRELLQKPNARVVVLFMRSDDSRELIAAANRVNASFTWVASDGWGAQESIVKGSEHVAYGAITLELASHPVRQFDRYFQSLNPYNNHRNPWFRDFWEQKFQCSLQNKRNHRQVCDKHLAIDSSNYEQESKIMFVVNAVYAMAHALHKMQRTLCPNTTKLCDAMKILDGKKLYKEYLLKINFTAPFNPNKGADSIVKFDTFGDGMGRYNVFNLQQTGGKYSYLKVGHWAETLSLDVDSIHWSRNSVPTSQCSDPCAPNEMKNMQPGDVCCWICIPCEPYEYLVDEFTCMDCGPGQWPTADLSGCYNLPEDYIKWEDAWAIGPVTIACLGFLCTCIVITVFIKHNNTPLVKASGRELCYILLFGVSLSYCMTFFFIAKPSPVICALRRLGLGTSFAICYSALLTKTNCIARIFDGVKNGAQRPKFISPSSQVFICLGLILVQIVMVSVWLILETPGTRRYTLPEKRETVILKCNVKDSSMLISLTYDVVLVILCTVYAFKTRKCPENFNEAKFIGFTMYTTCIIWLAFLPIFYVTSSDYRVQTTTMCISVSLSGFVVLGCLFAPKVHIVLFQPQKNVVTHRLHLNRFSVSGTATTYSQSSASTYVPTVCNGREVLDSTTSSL
Outline: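 HEK293-GIRK cells expressing rat mGlu2, 3, 4, 6, 7 or 8, 15000 cells/well. Vehicle or 10 µM compound added, then 140 s later a glutamate CRC (L-AP4 for mGlu7) in thallium buffer (12 mM thallium sulfate, 10 mM HEPES). Thallium flux through GIRK read by fluorescence.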

Plasma [4] = assay: Fraction unbound in human plasma; format: ADME, cell-free
Plasma [5] = assay: (§2) Fraction unbound in rat plasma; format: ADME, cell-free
[6] = as §2; format: ADME, cell-free
[7] = molecular target: Metabotropic glutamate receptor 5 (Rattus norvegicus) (UniProt P31424); assay: Partial antagonist activity at rat mGlu5 receptor expressed in HEK293 cells relative to glutamate; format: cell-based
[8] = molecular target: T1, Metabotropic glutamate receptor 5; assay: Partial antagonist activity at rat mGlu5 receptor expressed in HEK293 cells; format: cell-based

Chain of Metabotropic glutamate receptor 5 (Rattus norvegicus) (P31424 21-1203 limits assumed): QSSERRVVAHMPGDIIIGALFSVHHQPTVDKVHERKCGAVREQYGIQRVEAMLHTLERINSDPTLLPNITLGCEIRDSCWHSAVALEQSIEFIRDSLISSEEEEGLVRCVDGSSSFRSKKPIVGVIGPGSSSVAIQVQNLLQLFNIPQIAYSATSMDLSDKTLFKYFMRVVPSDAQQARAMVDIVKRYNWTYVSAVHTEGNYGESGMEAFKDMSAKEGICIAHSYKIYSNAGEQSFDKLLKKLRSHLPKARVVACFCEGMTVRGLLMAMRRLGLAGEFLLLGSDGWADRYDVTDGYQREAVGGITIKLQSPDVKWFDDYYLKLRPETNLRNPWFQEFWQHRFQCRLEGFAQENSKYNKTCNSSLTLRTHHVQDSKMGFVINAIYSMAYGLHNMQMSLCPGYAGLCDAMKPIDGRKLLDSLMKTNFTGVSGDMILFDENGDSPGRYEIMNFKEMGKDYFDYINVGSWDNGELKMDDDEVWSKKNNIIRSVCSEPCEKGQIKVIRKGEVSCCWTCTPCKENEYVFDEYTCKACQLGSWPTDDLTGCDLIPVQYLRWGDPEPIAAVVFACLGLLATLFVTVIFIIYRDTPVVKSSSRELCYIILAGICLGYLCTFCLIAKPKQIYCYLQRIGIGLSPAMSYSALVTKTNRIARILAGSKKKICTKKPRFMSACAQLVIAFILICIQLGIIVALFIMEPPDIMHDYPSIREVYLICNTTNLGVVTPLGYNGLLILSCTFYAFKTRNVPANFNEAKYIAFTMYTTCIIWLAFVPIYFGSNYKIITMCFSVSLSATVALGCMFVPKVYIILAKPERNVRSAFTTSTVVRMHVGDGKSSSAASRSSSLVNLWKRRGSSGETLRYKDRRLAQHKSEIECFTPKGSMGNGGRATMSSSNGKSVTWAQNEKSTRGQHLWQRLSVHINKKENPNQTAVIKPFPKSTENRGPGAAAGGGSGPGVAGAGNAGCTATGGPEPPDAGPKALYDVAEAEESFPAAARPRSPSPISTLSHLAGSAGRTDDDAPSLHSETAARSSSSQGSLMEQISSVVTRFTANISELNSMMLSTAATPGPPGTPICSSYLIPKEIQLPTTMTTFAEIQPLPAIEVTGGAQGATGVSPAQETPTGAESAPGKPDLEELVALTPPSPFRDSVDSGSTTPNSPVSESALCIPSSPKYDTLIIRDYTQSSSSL

SMILES | %max [1] [%] | EC50 ([2]; read-out: EC50) [nM] | Activity [1] [%] | other results
O=C1NCCc2nc(COc3ccccc3)ccc21 | 43 | > 10000 |  | 
O=C1c2ccc(COc3cccc(F)c3)nc2CCN1c1ccc(F)cc1 | 72 | 97 |  | fold change (FC) [3]: 0.2; Fu (Plasma [4]): 0.014; Fu (Plasma [5]): 0.029
O=C(c1ccc(F)cc1)N1CCc2ncc(COc3ccc(F)cc3)cc2C1 | 53 | 1770 |  | 
O=C1NCCc2nc(OCc3ccccc3Cl)ccc21 |  |  | < 10 | 
O=C1NCCc2nc(OCc3cccnc3)ccc21 |  |  | < 10 | 
O=C1c2ccc(COc3ccccc3)nc2CCN1c1ccc(F)cc1 | 68 | 198 |  | Fu (Plasma [4]): 0.021; fraction unbound [6]: 0.036
O=C1NCCc2nc(OCc3ccccn3)ccc21 |  |  | < 10 | 
O=C1c2ccc(COc3cccc(F)c3)nc2CCN1CC1CC1 | 33 | > 10000 |  | 
O=C1c2ccc(COc3cccc(F)c3)nc2CCN1Cc1ccccc1 | 38 | > 10000 |  | 
O=C(C1CC1)N1CCc2ncc(OCc3cccc(F)c3)cc2C1 |  |  | < 10 | 
O=C1NCCc2nc(OCc3ccc(Cl)cc3)ccc21 |  |  | < 10 | 
O=C1NCCc2cc(COc3ccccc3)cnc21 |  |  | < 10 | 
C[C@@H](N1CCc2cc(COc3ccccc3)cnc2C1=O)C(C)(C)C |  |  | < 10 | 
O=C(c1ccc(F)cc1)N1CCc2ncc(OCc3ccccc3)cc2C1 |  |  |  | Emin [7]: 53%; IC50 [8]: 7810 nM
O=C1c2cnc(COc3ccccc3)cc2CCN1c1ccc(F)cc1 | 30 | 403 |  | 
O=C(c1ccc(F)cc1)N1CCc2ncc(COc3ccccc3)cc2C1 | 69 | 640 |  | 
CN1CCc2cc(COc3ccccc3)cnc2C1=O |  |  | < 10 | 
O=C1NCCc2cc(COc3ccccc3)ncc21 |  |  | < 10 | 
CC(N1CCc2cc(COc3ccccc3)ncc2C1=O)C(C)(C)C (stereo not drawn) |  |  | < 10 | 
CCCCOc1ccc2c(n1)CCNC2=O |  |  | < 10 | 
O=C1NCCc2nc(COc3cccc(F)c3)ccc21 | 34 | > 10000 |  | 
O=C(c1ccccc1)N1CCc2ncc(OCc3ccccc3)cc2C1 |  |  | < 10 | 
O=C1c2ncc(COc3ccccc3)cc2CCN1c1ccc(F)cc1 | 81 | 538 |  | fold change (FC) [3]: 0.3; Fu (Plasma [4]): 0.096; Fu (Plasma [5]): 0.11
CN1CCc2cc(COc3ccccc3)ncc2C1=O |  |  | < 10 | 
O=C(c1ccc(F)cc1)N1CCc2ncc(COc3cccc(F)c3)cc2C1 | 69 | 1090 |  | 
O=C1c2ccc(COc3cccc(F)c3)nc2CCN1c1ccc(F)cn1 | 59 | 595 |  | 
O=C(c1cccc(F)c1)N1CCc2ncc(OCc3cccc(F)c3)cc2C1 | 30 | 1630 |  | 

Continued, in another order:

%max [1] [%] | EC50 ([2]; read-out: EC50) [nM] | Activity [1] [%] | SMILES | other results
36 | 3170 |  | O=C1c2ccc(OCc3cccc(F)c3)nc2CCN1Cc1ccccc1 | 
 |  | < 10 | O=C1c2ccc(OCc3cccc(F)c3)nc2CCN1CC1CC1 | 
 |  | < 10 | CN1CCc2nc(OCc3cccc(F)c3)ccc2C1=O | 
38 | 118 |  | O=C1c2ccc(OCc3cccc(F)c3)nc2CCN1c1ccc(F)cc1 | 
50 | 212 |  | O=C1c2ccc(OCc3cccc(F)c3)nc2CCN1c1ccc(F)cn1 | Fu (Plasma [4]): 0.01; Fu (Plasma [5]): 0.025
38 | 1150 |  | CC(C)CN1CCc2nc(COc3cccc(F)c3)ccc2C1=O | 
43 | 62 |  | O=C1NCCc2nc(OCc3cccc(Cl)c3)ccc21 | 
39 | 2470 |  | CC1(CN2CCc3nc(OCc4cccc(F)c4)ccc3C2=O)COC1 | 
 |  | < 10 | CN1CCc2nc(COc3cccc(F)c3)ccc2C1=O | 
 |  | < 10 | O=C1c2ccc(OCc3ccccc3)nc2CCN1Cc1ccccn1 | 
54 | 1030 |  | O=C1NCCc2nc(OCc3ccccc3)ccc21 | EC50 ([2]; read-out: pEC50 (converted)): 1050 nM
36 | 444 |  | O=C1c2ccc(OCc3cccc(F)c3)nc2CCN1CC1CCC1 | 
 |  | < 10 | CC(C)CN1CCc2nc(OCc3cccc(F)c3)ccc2C1=O | 
 |  | < 10 | CCCCOc1ccc2c(n1)CCN(c1ccc(F)cc1F)C2=O | 
23 | 2760 |  | O=C1c2ccc(OCc3ccccc3)nc2CCN1Cc1ccccc1 | 
68 | 1170 |  | O=C1NCCc2nc(OCc3ccccc3F)ccc21 | 

Source: ChEMBL document CHEMBL3297742, “Tetrahydronaphthyridine and dihydronaphthyridinone ethers as positive allosteric modulators of the metabotropic glutamate receptor 5 (mGlu₅)” (J Med Chem, 2014)
